# HCV core dimer: inhibitors of HCV core protein dimerization, primary screen, biochemical, TR-FRET, high-throughput; TR-FRET GST/Flag-core106 dimerization, 1536-well; inhibition, % at 5 µM; 300,000 compounds, 0.33% hits; AID 1899, 2009;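 active = inhibition above the mean of all tested compounds plus 3 SD, set per screening campaign, cut at about 45% in these data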
#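 System – GST-tagged and Flag-tagged HCV core protein residues 1-106 · Repeats – one well for each compound · Technique – TR-FRET 671 and 617 nm emission · Doses – one concentration, 5 µM, in 0.5% DMSO · Times – 4 h, 22.5 °C incubation · Also added – Eu donor and XL665 acceptor anti-tag antibodies · Measure – percent inhibition of core106 dimerization signal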
# PRMT1 FP inh: PRMT1 methyltransferase inhibitors, primary screen, biochemical, fluorescence polarization. recombinant PRMT1, activity-based probe fluorescence polarization. inhibition, % at 2.79 µM. Protein arginine N-methyltransferase 1 (Homo sapiens), Q99873. 370,000 compounds, 1.3% hits;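 active = inhibition above about 21% made by adding two undisclosed values, limit read from the data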
# APOBEC3G inh: APOBEC3G DNA deaminase inhibitors, primary screen, biochemical, fluorescence, single-stranded DNA substrate, uHTS. DNA dC->dU-editing enzyme APOBEC-3G (Homo sapiens), Q9HC16. recombinant A3G, ssDNA deamination FAM/TAMRA fluorescence. inhibition, % at 20 µM. 330,000 compounds, 0.28% hits. AID 493012, 2011;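 active = inhibition of at least 40% at 20 µM, with no more than 30% in the related APOBEC3A deaminase screen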;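 also: plate controls were DMSO wells with A3G for no effect and wells lacking A3G enzyme for full effect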
# HCV NS3 hel inh: inhibitors of HCV NS3 helicase, primary screen, biochemical, Cy5 molecular beacon fluorescence. inhibition, % at 10.9 µM. 290,000 compounds, 0.56% hits. AID 1800, 2009. NS3 helicase DNA unwinding. Hepatitis C virus NS3 helicase;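 active = inhibition above the mean of all tested compounds plus 3 SD, set per campaign, cut at about 35% in these data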;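 also: 0% = DMSO wells and 100% = thioflavine S control wells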
#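 Compound dosing – single dose, 10.9 µM nominal final, DMSO 0.8% final · System – NS3 helicase fragment of HCV · Buffer or medium – MOPS pH 6.5, MgCl2, DTT, Tween20, BSA · Signal – Cy5 beacon fluorescence read at start and 1 h · Also added – annealed dual-labelled DNA beacon duplex, ATP-started · Schedule – 1 h at 25 °C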
# A3A deaminase: APOBEC3A ssDNA deaminase inhibitors, primary screen, selectivity assay for APOBEC3G inhibitor project, biochemical, FAM/TAMRA oligo cleavage fluorescence; inhibition, % at 20 µM; DNA dC->dU-editing enzyme APOBEC-3A (Homo sapiens), P31941; recombinant A3A, FAM/TAMRA ssDNA deamination fluorescence; 330,000 compounds, 0.41% hits;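 active = at least 40% inhibition at 20 µM here, with at most 30% in a related deaminase screen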;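 also: plate controls were A3A with DMSO for no effect and wells lacking A3A enzyme for full effect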
# ABHD5-PLIN5 inh: ABHD5-PLIN5 interaction inhibitors, primary screen, cell lysate, split luciferase complementation, luminescence; inhibition, % at 4 µM; Split G. princeps luciferase complementation, 4 h; Perilipin-5 (Homo sapiens) + 1-acylglycerol-3-phosphate O-acyltransferase ABHD5 (Homo …; AID 602281, 2012; 360,000 compounds, 0.78% hits;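 active = inhibition above the mean inhibition across every tested compound plus 3 SD, cut at about 22% in these data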;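 also: 0% = DMSO only wells and the 100% control is not disclosed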
# ABHD5-PLIN5 conf: ABHD5-PLIN5 interaction inhibitors, confirmation, biochemical, luminescence | shares compounds with ABHD5-PLIN5 inh | inhibition, % at 4 µM | 2,200 compounds, 67% hits | AID 651612, 2012; in the data active = inhibition above about 23%;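 also: 0% = DMSO vehicle wells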
# HNF4 split-luc: HNF4 dimerization inhibitors, counter-screen for ABHD5-PLIN5 interaction inhibitor project, biochemical, split-luciferase complementation, luminescence; shares compounds with ABHD5-PLIN5 inh; 2,200 compounds, 77% hits; inhibition, % at 4 µM; AID 651674, 2012;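 active = mean inhibition across replicate wells exceeding the computed hit threshold, cut at about 13% in these data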;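 also: light from luciferase halves that rejoin when HNF4 fusion proteins dimerize; 0% = DMSO only wells and the 100% control is not given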
# Target sequence (P41235 whole entry, looked up, the tested form may be a part): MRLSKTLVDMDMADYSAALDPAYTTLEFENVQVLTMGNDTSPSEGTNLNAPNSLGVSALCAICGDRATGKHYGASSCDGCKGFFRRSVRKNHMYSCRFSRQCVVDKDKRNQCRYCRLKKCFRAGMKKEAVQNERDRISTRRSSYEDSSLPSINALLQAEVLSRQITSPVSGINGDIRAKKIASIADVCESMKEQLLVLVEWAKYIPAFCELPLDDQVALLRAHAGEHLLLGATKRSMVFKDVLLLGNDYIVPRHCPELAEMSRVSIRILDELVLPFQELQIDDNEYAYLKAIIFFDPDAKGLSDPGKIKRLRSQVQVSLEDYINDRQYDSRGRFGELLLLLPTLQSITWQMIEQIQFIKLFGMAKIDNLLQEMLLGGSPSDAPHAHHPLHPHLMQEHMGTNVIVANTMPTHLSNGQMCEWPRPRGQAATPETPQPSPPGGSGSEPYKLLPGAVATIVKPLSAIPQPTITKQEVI
# The depositor's hits bear a star; x = no result shown. Rows were chosen to be rich in hits. Some 2.9% of all compounds tested hit in one or more screens of this group.
SMILES,HCV core dimer,PRMT1 FP inh,APOBEC3G inh,HCV NS3 hel inh,A3A deaminase,ABHD5-PLIN5 inh,ABHD5-PLIN5 conf,HNF4 split-luc
CN(CCc1ccccc1)c1cc2c(c3c1ccn3C)C1CCC2O1 (centres undefined),x,-1.9,x,x,x,-7.0,x,x
Cc1ccc(NC(=O)CSc2nnc(C)c(=O)n2N)cc1Cl,4.9,4.9,-7.9,-2.7,-7.0,-4.7,x,x
COC(=O)C[C@@H]1C=C[C@@H](NC(=O)NC2CCCC2)[C@@H](CO)O1,x,-0.2,x,x,x,11.6,x,x
Cc1ccc(O)c(-c2cc(-c3ccc(F)cc3)no2)c1,-5.7,2.2,-4.4,8.4,1.5,-2.8,x,x
CC[C@@H](C)[C@@H]1CN([C@@H](C)CN2CCC[C@H]2CN2C(N)=NC[C@@H]2Cc2ccccc2)C(=N)N1CCc1ccc(Cl)c(Cl)c1,x,x,-3.2,x,-0.6,34.1*,17.3,5.5
CCOC(=O)[C@]12CCCC3=C1N(CCC3)C(=O)[C@@H](CC(=O)N1CCN(C(=O)C3CC3)CC1)C2,x,-0.8,x,x,x,x,x,x
Cc1c(CN2CCC(Oc3ccc(C(=O)N4CCCCC4)cc3)CC2)cnn1C,-6.4,3.0,-12.3,2.4,-2.7,-2.5,x,x
O=C(Cc1ccc(Br)cc1)OCC(=O)c1ccc[nH]1,x,1.9,-1.2,x,-0.6,5.4,x,x
COc1cc(C(=O)NCc2ccncc2)cc(OC)c1OC,-1.2,-0.6,-5.1,11.6,-0.1,3.8,x,x
CCCCCCC=C1CCC(CN2CCCC2)C1=O (centres undefined),x,-2.3,x,x,x,24.8*,83.8*,28.2*
Cc1ccc(C(=O)CC(C(=O)O)n2cnc([N+](=O)[O-])n2)cc1 (centres undefined),-1.6,15.9,1.4,14.1,-0.9,55.4*,28.6*,58.2*
Oc1ccccc1-c1cc(-c2ccco2)[nH]n1,0.3,23.1*,-2.2,9.7,-0.1,27.1*,13.6,14.5*
COc1ccc(-n2c(=O)cc(N3CC(C)OC(C)C3)[nH]c2=O)cc1 (centres undefined),1.9,3.1,-11.5,4.0,-1.8,37.2*,1.2,-0.8
CC1CCCN(S(=O)(=O)c2ccc(NC(=O)C3CCN(C(=O)c4ccco4)CC3)cc2)C1 (centres undefined),4.6,-2.7,-4.9,7.0,-1.3,24.1*,4.3,0.4
CCCC(=O)NC(c1cccc([N+](=O)[O-])c1)c1ccc2cccnc2c1O (centres undefined),x,-0.3,x,x,x,28.7*,26.1*,0.4
O[C@H]1C[C@H](c2ccc(Cl)cc2)N(Cc2cccs2)C[C@@H]1n1cc(-c2ccc(F)cc2)nn1,x,3.1,x,x,x,1.0,x,x
Cc1cccc(-c2cccc3c4c([nH]c23)[C@@H]2C[C@H](N(C)C(=O)C3CCCCC3)[C@H]([C@H](C)O)CN2CC4)c1,x,-0.3,x,x,x,x,x,x
Cc1sc2nc3ccc(NCc4ccco4)nn3c(=O)c2c1C,18.3,4.0,-1.0,7.0,7.3,31.0*,65.9*,77.4*
CC1CCN(CCc2nc3cc(NC(=O)COc4ccc(Cl)cc4)ccc3n2C)CC1,1.5,-0.1,-1.3,-32.1,-1.3,23.2*,8.1,4.0
CCCC(=O)NC(c1ccc(Cl)cc1Cl)c1ccc2cccnc2c1O (centres undefined),3.4,-4.5,-7.0,5.1,-0.9,12.2,x,x
